{"source": "ChEMBL document CHEMBL1150854", "about": "“New prenylated bi- and tricyclic phloroglucinol derivatives from Hypericum papuanum” (J Nat Prod, 2001)", "note": "Activity calls are given as the source filed them. The calls are words filed in the database; no cut-off is given here."}
{"test_system": "KB", "assay": "(§1) Cytotoxicity against human KB cells", "type": "functional, cell-based", "settings": "Homo sapiens, KB; read-out: IC50", "method_in_brief": "(§2)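 KB cells (ATCC CCL 17, human nasopharyngeal carcinoma), run by the method of earlier published work. Each test done at least in triplicate. Value given as IC50 in μg/mL. Podophyllotoxin served as positive control.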", "units": {"IC50": "mg/L"}}
{"smiles": "COc1cc([C@@H]2c3cc4c(cc3[C@H](O)[C@H]3COC(=O)[C@H]23)OCO4)cc(OC)c1OC", "note": "[PODOFILOX]", "IC50": 0.006}
{"smiles": "CCC(C)C(=O)[C@]12C(=O)C3=C(OC(C)(C)C=C3)[C@](C)(C[C@@H](CC=C(C)C)[C@]1(C)CCC=C(C)C)C2=O", "note": "(stereo partly specified) [PAPUAFORIN D]", "IC50": 6.6}
{"smiles": "CCC(C)C(=O)[C@]12C(=O)C3=C(OC(C)(C)C=C3)[C@](C)(C[C@@H](CC=C(C)C)C1(C)C)C2=O", "note": "(stereo partly specified) [PAPUAFORIN C]", "IC50": 4.9}
{"smiles": "CC(C)=CC[C@@H]1C[C@]2(C)C(=O)[C@@](C(=O)C(C)C)(C(=O)C3=C2OC(C)(C)C=C3)C1(C)C", "note": "[PAPUAFORIN A]", "IC50": 7.5}
{"smiles": "CC(C)=CCC1(C)C(=O)C(C(=O)C(C)C)=C(O)C2=C1OC(C)(C)C=C2", "note": "(stereo in doubt; 7a) [HYPERGUINONE B]", "IC50": 13}
{"smiles": "CC(C)=CCC[C@@]1(C)[C@H](CC=C(C)C)C[C@]2(C)C(=O)[C@@]1(C(=O)C(C)C)C(=O)C1=C2OC(C)(C)C=C1", "note": "[PAPUAFORIN E]", "IC50": 5.6}
{"test_system": "KB", "assay": "as §1", "type": "functional, cell-based", "settings": "kb", "method_in_brief": "as §2", "units": {"IC50": "mg/L"}}
{"smiles": "CC(C)=CC[C@@H]1C[C@@]2(C)C(=O)[C@](CC=C(C)C)(C(=O)C(C(=O)C(C)C)=C2O)C1(C)C", "note": "(stereo in doubt; 8)", "IC50": 3.2}
{"smiles": "CC(C)=CCC1(C)C(=O)C(C(=O)C(C)C)=C(O)C2=C1OC(C)(C)C=C2", "note": "(stereo in doubt; 7) [HYPERGUINONE B]", "IC50": 13}
{"test_system": "Staphylococcus epidermidis", "assay": "(§3) Antibacterial activity against Staphylococcus epidermidis ATCC 12228 by doubling dilution method", "type": "functional", "settings": "not given", "method_in_brief": "(§4)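 Doubling (twofold) broth dilution of pure compounds, modified from an earlier published procedure. Gram-positive strains: B. cereus ATCC 10702, S. epidermidis ATCC 12228, M. luteus ATCC 9341. Read-out is MIC in μg/mL. Chloramphenicol served as positive control.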", "units": {"MIC": "mg/L"}}
{"smiles": "CCC(C)C(=O)[C@]12C(=O)C3=C(OC(C)(C)C=C3)[C@](C)(C[C@@H](CC=C(C)C)[C@]1(C)CCC=C(C)C)C2=O", "note": "(stereo partly specified) [PAPUAFORIN D]", "Activity": "inactive"}
{"smiles": "CCC(C)C(=O)[C@]12C(=O)C3=C(OC(C)(C)C=C3)[C@](C)(C[C@@H](CC=C(C)C)C1(C)C)C2=O", "note": "(stereo partly specified) [PAPUAFORIN C]", "Activity": "inactive"}
{"smiles": "CC(C)=CCC1(C)C(=O)C(C(=O)C(C)C)=C(O)C2=C1OC(C)(C)C=C2", "note": "(stereo in doubt; 7)", "Activity": "inactive"}
{"smiles": "CC(C)=CC[C@@H]1C[C@]2(C)C(=O)[C@@](C(=O)C(C)C)(C(=O)C3=C2OC(C)(C)C=C3)C1(C)C", "note": "[PAPUAFORIN A]", "Activity": "inactive"}
{"smiles": "CCC(=O)C1=C(O)C2=C(OC(C)(C)C=C2)C(C)(CC=C(C)C)C1=O", "note": "(stereo in doubt; 6) [HYPERGUINONE A]", "MIC": 32}
{"smiles": "CC(C)=CCC1(C)C(=O)C(C(=O)C(C)C)=C(O)C2=C1OC(C)(C)C=C2", "note": "(stereo in doubt; 7a)", "Activity": "inactive"}
{"test_system": "Staphylococcus epidermidis", "assay": "as §3", "type": "functional", "settings": "Staphylococcus epidermidis, ATCC 12228; read-out: MIC", "method_in_brief": "as §4", "units": {"MIC": "mg/L"}}
{"smiles": "O=C(N[C@H](CO)[C@H](O)c1ccc([N+](=O)[O-])cc1)C(Cl)Cl", "note": "[CHLORAMPHENICOL]", "MIC": 4}
{"smiles": "CCC(=O)C1=C(O)C2=C(OC(C)(C)C=C2)C(C)(CC=C(C)C)C1=O", "note": "(stereo in doubt; 6a) [HYPERGUINONE A]", "MIC": 32}
{"smiles": "CC(C)=CC[C@@H]1C[C@@]2(C)C(=O)[C@](CC=C(C)C)(C(=O)C(C(=O)C(C)C)=C2O)C1(C)C", "note": "(stereo in doubt; 8)", "MIC": 8}
{"smiles": "CC(C)=CCC[C@@]1(C)[C@H](CC=C(C)C)C[C@]2(C)C(=O)[C@@]1(C(=O)C(C)C)C(=O)C1=C2OC(C)(C)C=C1", "note": "[PAPUAFORIN E]", "MIC": 32}
{"test_system": "Micrococcus luteus", "assay": "Antibacterial activity against Micrococcus luteus ATCC 9341 by doubling dilution method", "type": "functional", "settings": "not given", "method_in_brief": "as §4", "units": {"MIC": "mg/L"}}
{"smiles": "CCC(C)C(=O)[C@]12C(=O)C3=C(OC(C)(C)C=C3)[C@](C)(C[C@@H](CC=C(C)C)C1(C)C)C2=O", "note": "(stereo partly specified) [PAPUAFORIN C]", "MIC": 32}
{"smiles": "O=C(N[C@H](CO)[C@H](O)c1ccc([N+](=O)[O-])cc1)C(Cl)Cl", "note": "[CHLORAMPHENICOL]", "MIC": 2}
{"smiles": "CC(C)=CC[C@@H]1C[C@@]2(C)C(=O)[C@](CC=C(C)C)(C(=O)C(C(=O)C(C)C)=C2O)C1(C)C", "note": "(stereo in doubt; 8)", "MIC": 16}
{"test_system": "Bacillus cereus", "assay": "(§5) Antibacterial activity against Bacillus cereus ATCC 10702 by doubling dilution method", "type": "functional", "settings": "not given", "method_in_brief": "as §4", "units": {"MIC": "mg/L"}}
{"smiles": "CCC(=O)C1=C(O)C2=C(OC(C)(C)C=C2)C(C)(CC=C(C)C)C1=O", "note": "(stereo in doubt; 6) [HYPERGUINONE A]", "MIC": 32}
{"smiles": "CC(C)=CCC1(C)C(=O)C(C(=O)C(C)C)=C(O)C2=C1OC(C)(C)C=C2", "note": "(stereo in doubt; 7) [HYPERGUINONE B]", "MIC": 32}
{"test_system": "Bacillus cereus", "assay": "as §5", "type": "functional", "settings": "Bacillus cereus, ATCC 10702; read-out: MIC", "method_in_brief": "as §4", "units": {"MIC": "mg/L"}}
{"smiles": "CCC(C)C(=O)[C@]12C(=O)C3=C(OC(C)(C)C=C3)[C@](C)(C[C@@H](CC=C(C)C)[C@]1(C)CCC=C(C)C)C2=O", "note": "(stereo partly specified) [PAPUAFORIN D]", "MIC": 128}
{"smiles": "CCC(C)C(=O)[C@]12C(=O)C3=C(OC(C)(C)C=C3)[C@](C)(C[C@@H](CC=C(C)C)C1(C)C)C2=O", "note": "(stereo partly specified) [PAPUAFORIN C]", "MIC": 64}
{"smiles": "CC(C)=CC[C@@H]1C[C@]2(C)C(=O)[C@@](C(=O)C(C)C)(C(=O)C3=C2OC(C)(C)C=C3)C1(C)C", "note": "[PAPUAFORIN A]", "MIC": 64}
{"smiles": "CC(C)=CCC1(C)C(=O)C(C(=O)C(C)C)=C(O)C2=C1OC(C)(C)C=C2", "note": "(stereo in doubt; 7a) [HYPERGUINONE B]", "MIC": 32}
{"smiles": "O=C(N[C@H](CO)[C@H](O)c1ccc([N+](=O)[O-])cc1)C(Cl)Cl", "note": "[CHLORAMPHENICOL]", "MIC": 2}
{"smiles": "CCC(=O)C1=C(O)C2=C(OC(C)(C)C=C2)C(C)(CC=C(C)C)C1=O", "note": "(stereo in doubt; 6a) [HYPERGUINONE A]", "MIC": 32}
{"smiles": "CC(C)=CC[C@@H]1C[C@@]2(C)C(=O)[C@](CC=C(C)C)(C(=O)C(C(=O)C(C)C)=C2O)C1(C)C", "note": "(stereo in doubt; 8)", "MIC": 8}
{"smiles": "CC(C)=CCC[C@@]1(C)[C@H](CC=C(C)C)C[C@]2(C)C(=O)[C@@]1(C(=O)C(C)C)C(=O)C1=C2OC(C)(C)C=C1", "note": "[PAPUAFORIN E]", "MIC": 64}
